Data reported in paper PMC7114209 (Antiviral Research, 2008).

Assays:
[1] = Cell growth and viability assay; assay type: cell-based; details: human, Raji cells, CC50, cytotoxic concentration that decreased cell viability to 50% of untreated cells, MTT, mean ± S.D. of three experiments
Outline: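 Raji cells (latently EBV-infected, non-producer) kept at 4–6 × 10^5 cells/ml in RPMI 1640 with 10% FCS, penicillin and streptomycin. Cells were seeded in 96-well plates and exposed to a range of test compound concentrations for 3 days. MTT was then added for 6 h at 37 °C and solubilised in 0.04 M HCl–isopropanol. Absorbance was read at 595 nm against 655 nm. CC50 is relative to the no-drug control.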

[2] = system: EBV DNA in P3HR-1 cells; details: ref Lin, 2003; cited from earlier work
[3] = system: EBV DNA in Raji cells; details: latently infected Raji cells, not superinfected; ref Lin, 2003; cited from earlier work

For `CC1(C)[C@@H](O[C@H]2O[C@H](C(=O)O)[C@@H](O)[C@H](O)[C@H]2O[C@@H]2O[C@H](C(=O)O)[C@@H](O)[C@H](O)[C@H]2O)CC[C@]2(C)[C@H]3C(=O)C=C4[C@@H]5C[C@@](C)(C(=O)O)CC[C@]5(C)CC[C@@]4(C)[C@]3(C)CC[C@@H]12` [GL (18β-GL), Glycyrrhizic acid], the CC50 at 3 days [1] is listed as 4.5 ± 0.16 mM, the “effect on EBV DNA” value [2] is listed as “no effects” and the “effect on EBV DNA” value [3] is listed as “no effects”.
